The values that follow come from article PMC4651454 (Journal of virology & antiviral research, 2014).

For data set [1], the system named is Huh7.5.1 cells. In words: in vitro. The class given is cell-based. The note with it: human, 120 h.
The nature of another data set: in vitro. The data set is classed as cell-based. The note with it: human, CC50 μM (±S.D).
For another data set, the system named is JC1-Luc2a (infection). In words: JC1-Luc2a infectious virus luciferase assay. The class given is cell-based. The note with it: Hepatitis C virus.
Data set [2] has as its system JC1-Luc2a (electroporation). In words: JC1-Luc2a transfected. The data set is classed as cell-based. To be noted: Hepatitis C virus.
The subject of data set [3] is full-length genotype 1b replicon. To be noted: ref 20 (Yano et al.); cited from earlier work.
The test system of data set [4] is BM4-5 FEO (genotype 1b) replicon. In words: Synergy of 1,25. The data set is classed as cell-based, hepatitis C virus.
In another data set the test system is HCV core protein. The experiment in a line: HCV core protein immunoblot in JC1-Luc2a electroporated Huh7.5.1 cells. The data set is classed as cell-based, hepatitis C virus. The note with it: 10 μM 1,25(OH)2D3, 10 IU/mL IFN-α, 72 hours, compared to untreated cells. An outline of the steps: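 Huh7.5.1 cells electroporated with JC1-Luc2a were incubated for 72 h without drug, with 10 µM 1,25(OH)2D3, with 10 IU/mL IFN-α, or with both. Confluent plates were trypsinized, counted and lysed in equal RIPA volumes. Each condition was run in triplicate. Lysates were run on 12% Bis-Tris SDS-PAGE and transferred to nitrocellulose. Core (anti-core, epitope aa 7-50) and β-actin were detected with goat anti-mouse IgG, and band density was quantified.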
Background: Immunoblotting shows a protein as a band on a membrane.

The subject of the next data set is HCV genotype 1 patients. The note with it: supplemented group, HCV genotype 1, PEG-IFN/RBV; controls 42%, P<0.001; cited from earlier work.
A further data set concerns HCV. To be noted: ref 23 (Matsumura et al.); cited from earlier work.
In data set [5] the test system is Huh7.5.1 cells. In words: Microarray gene expression. The class given is cell-based, human. An outline of the steps:
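Huh7.5.1 cells were JC1-Luc2a-transfected or mock-transfected, cultured 4 days, then plated. 1,25(OH)2D3 was added at staggered times to give 6, 12, 24, 72 or 120 h exposures, with RNA harvested at 120 h (day 9). Biotinylated cRNA (250 ng total RNA input; 750 ng hybridized) was run on HumanHT-12 v4 chips, 18-20 h at 58°C, with Cy3 detection. Data were LOESS-normalized and compared against uninfected untreated cells.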

The test system of data set [6] is HCV infected Huh7.5.1 cells. The experiment in a line: RT-qPCR of selected genes in HCV infected cells. The class given is cell-based, human. The note with it: 10 μM, over IFN-α treated cells (p=0.032). In a few lines: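 HCV-infected Huh7.5.1 cells were prepared as for the microarray and treated for 6 or 72 h with 1,25(OH)2D3 (4 or 10 µM) and IFN-α (1 or 10 IU/mL), alone or combined. Cultures were run in triplicate. RNA was reverse-transcribed and measured by TaqMan RT-qPCR in duplicate reactions, normalized to GAPDH. Fold change versus untreated infected culture was calculated by 2^-ΔΔCt. Means with 1 standard deviation were compared by Student t-test.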
In general terms: In qPCR the cycle at which signal appears reflects the starting amount.

The term CC50 denotes the concentration that lowers cell viability or growth by half. A high value points to lower toxicity to the cells. Broadly, the EC50 is the concentration needed to bring the measured effect to its halfway point.

Take `C=C1CC[C@H](O)C/C1=C/C=C1\CCC[C@]2(C)[C@@H]([C@H](C)/C=C/[C@H](C)C(C)C)CC[C@@H]12` [Vitamin D2]: it took 41.9 µM to reach half-maximal cytotoxicity with Huh7.5.1 cells [1] (CC50). In “in vitro”, this compound returned a CC50 at 72 h of 53.9 µM. For the same compound, the half-maximal effective concentration (EC50) in the data set on JC1-Luc2a (infection) (72 h) is 5.72 µM; in the data set with JC1-Luc2a (infection) (120 h), 4.41 µM; in data set [2] (72 h), 18.6 µM; in data set [2] (120 h), 21.4 µM. Besides, the “EC50, inhibition of HCV RNA replication” value in [3] is 1.6 µg/mL.

With IFN-α, in data set [4] (BM4-5 FEO genotype 1b replicon), the “EC50 (used for synergy dosing)” value worked out at 1 IU/mL. For the same compound, in the data set with HCV core protein, the “HCV core protein expression by immunoblot” value is “Mild reduction”.

For the compound `C=C1CC[C@H](O)C/C1=C/C=C1\CCC[C@]2(C)[C@@H]([C@H](C)/C=C/[C@H](C)C(C)C)CC[C@@H]12` [vitamin D], the SVR rate in the data set with HCV genotype 1 patients is recorded as 86%.

With `C=C1CC[C@H](O)C/C1=C/C=C1\CCC[C@]2(C)[C@@H]([C@H](C)CCCC(C)(C)O)CC[C@@H]12` [25(OH) D3], in the data set with HCV, the “Inhibition of HCV in culture (in words)” value is reported as “inhibited HCV in culture”.

In the data set on Huh7.5.1 cells [1], `C=C1CC[C@H](O)C/C1=C/C=C1\CCC[C@]2(C)[C@@H]([C@H](C)CCCC(C)C)CC[C@@H]12` [Vitamin D3] had a CC50 of 54.9 µM. It took 50.3 µM to reach half-maximal cytotoxicity in the data set “in vitro” (CC50 at 72 h). Moreover, the half-maximal effective concentration (EC50) in the data set with JC1-Luc2a (infection) (72 h) is 3.44 µM; in the data set with JC1-Luc2a (infection) (120 h), 2.78 µM; in data set [2] (72 h), 13 µM; in [2] (120 h) it was 12.6 µM.

The compound `C=C1/C(=C\C=C2/CCC[C@]3(C)[C@@H]([C@H](C)CCCC(C)(C)O)CC[C@@H]23)C[C@@H](O)C[C@@H]1O` [1,25(OH)2D3, 1,25-dihydroxyvitamin D3] had a CC50 with Huh7.5.1 cells [1] of 22.8 µM. This compound yielded a CC50 at 72 h in the data set “in vitro” of 17.3 µM. Moreover, the half-maximal effective concentration (EC50) was found to be 1 µM in data set [4] (Hepatitis C virus, GETYPE1B, BM4-5, read-out: EC50 (used for synergy dosing)); 1.19 µM in the data set with JC1-Luc2a (infection) (72 h); 1.07 µM in the data set on JC1-Luc2a (infection) (120 h); 2.92 µM in data set [2] (72 h); 2.95 µM in data set [2] (120 h). In the data set with Huh7.5.1 cells [5] (HCV naïve cells), the HIF1a expression result is “strongly up regulated”. In addition, the GPR37 expression entry in the data set with Huh7.5.1 cells [5] (progressive in vitro exposure) is recorded as “markedly up regulated”. In addition, the CCL20 gene expression entry with Huh7.5.1 cells [5] (shortly after treatment) is reported as “higher gene expression”. For the same compound, in the data set with Huh7.5.1 cells [5] (uninfected and infected cells), the SLC30A10 expression entry is given as “increased”. The “HIF1a mRNA expression, RT-qPCR” value in [6] was “up-regulation”. Moreover, the “HCV core protein expression by immunoblot” value with HCV core protein is listed as “Mild reduction”.
